Reference: ChEMBL document CHEMBL1131506, “Development of a binding model to protein tyrosine kinases for substituted pyrido[2,3-d]pyrimidine inhibitors” (J Med Chem, 1998)

Legend:
[1] = target: Fibroblast growth factor receptor (Homo sapiens, UniProt P22607+P11362+P22455+P21802); assay: Inhibitory concentration of compound against human fibroblast growth factor receptor; assay type: protein assay
[2] = target: Platelet-derived growth factor receptor (Mus musculus, UniProt P05622+P26618); assay: Inhibitory concentration of compound against mouse Platelet-derived growth factor receptor
[3] = target: Proto-oncogene tyrosine-protein kinase Src (Gallus gallus, UniProt P00523); assay: Inhibition of chicken c-Src tyrosine kinase
Method in brief: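 Recombinant avian c-Src expressed in baculovirus-infected insect cells, immunopurified on polystyrene beads carrying a covalently linked Src-specific monoclonal antibody. The enzyme-bead suspension was assayed in vitro with 40 µM ATP, measuring 32P-phosphate transfer into a trichloroacetic acid-precipitable random glutamate/tyrosine (4:1) copolymer. The IC50 was in µM.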

[4] = target: Epidermal growth factor receptor (Homo sapiens, UniProt P00533); assay: Inhibition of human epidermal growth factor receptor
Sequence of Epidermal growth factor receptor (P00533 whole entry): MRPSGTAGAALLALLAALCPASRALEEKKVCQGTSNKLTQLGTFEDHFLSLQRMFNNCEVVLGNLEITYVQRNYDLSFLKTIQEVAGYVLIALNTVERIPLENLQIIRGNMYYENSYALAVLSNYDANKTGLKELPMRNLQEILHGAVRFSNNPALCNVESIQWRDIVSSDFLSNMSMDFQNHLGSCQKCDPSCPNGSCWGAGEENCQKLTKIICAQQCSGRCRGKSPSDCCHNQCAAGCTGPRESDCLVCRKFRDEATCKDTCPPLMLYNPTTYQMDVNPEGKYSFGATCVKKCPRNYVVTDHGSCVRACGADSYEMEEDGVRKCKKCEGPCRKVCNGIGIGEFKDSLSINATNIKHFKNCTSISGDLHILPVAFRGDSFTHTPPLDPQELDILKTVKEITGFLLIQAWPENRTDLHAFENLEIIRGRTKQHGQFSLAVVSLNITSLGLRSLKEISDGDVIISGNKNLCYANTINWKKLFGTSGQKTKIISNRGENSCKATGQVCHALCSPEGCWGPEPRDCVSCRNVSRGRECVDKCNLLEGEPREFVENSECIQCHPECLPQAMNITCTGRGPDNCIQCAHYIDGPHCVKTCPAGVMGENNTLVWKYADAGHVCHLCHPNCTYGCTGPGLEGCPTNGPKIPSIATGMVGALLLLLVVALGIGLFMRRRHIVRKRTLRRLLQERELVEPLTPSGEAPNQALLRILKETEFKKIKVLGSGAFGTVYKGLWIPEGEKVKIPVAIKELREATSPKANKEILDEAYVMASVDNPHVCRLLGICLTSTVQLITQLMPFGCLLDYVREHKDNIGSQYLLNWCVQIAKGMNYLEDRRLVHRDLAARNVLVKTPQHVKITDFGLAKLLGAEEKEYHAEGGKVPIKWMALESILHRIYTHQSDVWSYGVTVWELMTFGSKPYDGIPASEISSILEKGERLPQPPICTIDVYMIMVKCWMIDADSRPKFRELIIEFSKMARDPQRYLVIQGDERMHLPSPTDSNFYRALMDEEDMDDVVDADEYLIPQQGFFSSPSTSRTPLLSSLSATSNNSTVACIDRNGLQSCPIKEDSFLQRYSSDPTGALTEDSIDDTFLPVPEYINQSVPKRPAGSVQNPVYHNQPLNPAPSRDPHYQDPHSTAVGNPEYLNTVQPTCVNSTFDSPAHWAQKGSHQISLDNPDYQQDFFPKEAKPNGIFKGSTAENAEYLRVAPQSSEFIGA

IC50 [1] [nM]	IC50 [2] [nM]	IC50 [3] [nM]	IC50 [4] [nM]	SMILES
> 16000	> 50000	> 50000		CN(C)c1cc(-c2cc3cnc(N)nc3nc2NC(=O)NC(C)(C)C)cc(N(C)C)c1
		> 50000		COc1cc(OC)cc(-c2cc3cnc(N)nc3nc2NC(=O)NC(C)(C)C)c1
61	70	10		Cn1c(=O)c(-c2c(Cl)cccc2Cl)cc2cnc(Nc3ccc(CC(=O)O)cc3)nc21
> 50000	> 50000	> 50000	> 50000	CN(C)c1ncc2cc(-c3c(Cl)cccc3Cl)c(=O)n(C)c2n1
1650	> 50000	> 50000		CCOc1cc(OCC)cc(-c2cc3cnc(N)nc3nc2NC(=O)NC(C)(C)C)c1
		28	720	COc1ccc(NC(=O)Nc2nc3nc(NCCCN4CCN(C)CC4)ncc3cc2-c2c(Cl)cccc2Cl)cc1
			880	CN1CCN(CCCNc2ncc3cc(-c4c(Cl)cccc4Cl)c(NC(=O)NC4CCCCC4)nc3n2)CC1
> 50000	> 50000	> 50000	> 50000	Cc1ncc2cc(-c3c(Cl)cccc3Cl)c(=O)n(C)c2n1
		9		CCN(CC)CCOc1cccc(Nc2ncc3cc(-c4c(Cl)cccc4Cl)c(=O)n(C)c3n2)c1
> 50000	> 50000	> 50000		CC(C)(C)NC(=O)Nc1nc2nc(N)ncc2cc1-c1cc(C(F)(F)F)cc(C(F)(F)F)c1
> 50000	> 50000	> 10000	> 50000	Cn1c(=O)c(-c2c(Cl)cccc2Cl)cc2cncnc21
		30	980	CN1CCN(CCCNc2ncc3cc(-c4c(Cl)cccc4Cl)c(NC(=O)NCc4ccccc4)nc3n2)CC1

SMILES	IC50 [1] [nM]	IC50 [2] [nM]	IC50 [3] [nM]	IC50 [4] [nM]
COc1cc(OC)cc(-c2cc3cnc(N)nc3n(C)c2=O)c1	126	43100	> 50000	
CN1CCN(CCCNc2ncc3cc(-c4c(Cl)cccc4Cl)c(=O)n(C)c3n2)CC1	348	2700	237	
CN1CCN(c2ccc(Nc3ncc4cc(-c5c(Cl)cccc5Cl)c(=O)n(C)c4n3)cc2)CC1	51	115		
